In ChEMBL document CHEMBL4513216, “Probing the Open Global Health Chemical Diversity Library for Multistage-Active Starting Points for Next-Generation Antimalarials” (ACS Infect Dis, 2020):

Assay: Toxicity liver stage against HepG2, at 10uM
Type: cell-based
Parameters: test concentration 10 uM, cell line HepG2-A16-CD81EGFP
Conditions: human, HepG2-A16-CD81EGFP cells; read-out: INHIBITION
Method in brief: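 Uninfected HepG2-A16-CD81EGFP cells, 3 × 10^3 per well, 1536-well, plated on prespotted compound at 10 μM final, parasite-free screening media added to match infected plates; puromycin 10 μM positive, DMSO 0.5% negative; run in parallel with 48 h PbLuc assay at 37 °C, 5% CO2; viability by CellTiter-Glo luminescence, normalized to controls.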

Row | SMILES | cytotoxicity at 10 µM
1 | CC(C)(C)C(=O)N[C@H]1C[C@@H](Cc2cc(CN3CCOCC3)on2)C1(C)C | -7.15%
2 | O=C(O)CCCNC(=O)N1CCc2c([nH]c3ccc(Cl)cc23)C1 | 8.13%
3 | COc1nn(C)cc1C(=O)NCC(=O)NCc1ccccn1 | -3.56%
4 | O=C(CN1C(=O)CCC1=O)N1CCC(CSCc2ccco2)CC1 | -8%
5 | Cc1ccccc1CN1CCC2(CCCN2C(=O)C(C)C)CC1 | 11.7%
6 | O[C@H]1CCN(CC2CCOC2)[C@H]1Cc1ccncc1 (stereo partly specified) | -2.32%
7 | COc1ccc(S(=O)(=O)N2CCn3cnc(COCC4CC4)c3C2)cc1 | -0.262%
8 | CC(C)(C)C(=O)N1C[C@@H]2COC[C@]2(c2nnc(C3CC3)o2)C1 | -2.47%
9 | CC(C)NC(=O)C(NC(=O)N1CCN(c2ccc(Cl)cc2)CC1)C(C)C (stereo unspecified) | 5.69%
10 | CCNC(=O)c1ccc2c(c1)nc1n2CCN(Cc2ccco2)C1 | -5.64%
11 | CCN1CC2(CC1=O)CN(Cc1cccs1)CCN(C(=O)C(C)C)C2 (stereo unspecified) | -13.9%
12 | OC1CCCOC12CCN(CCCOc1ccccc1F)CC2 (stereo unspecified) | 3.4%
13 | Cc1nc(-c2c(C)noc2C)cc(C2CCN(S(=O)(=O)N(C)C)CC2)n1 | 4.62%
14 | CC(=O)N1CCCC1c1nccnc1NCc1cccnc1 (stereo unspecified) | -6.72%
15 | Cc1ccc2[nH]c(C3CCN(CC(N)=O)CC3)nc2c1 | 3.23%
16 | COc1cccc(-c2cc(C3CCCNC3)ccn2)c1 (stereo unspecified) | 0.207%
17 | COc1ccc([C@@H]2CN(C(=O)c3cscn3)C[C@H]2C(=O)O)cc1 | -18.2%
18 | CC(=O)N1CC(c2ccnc(Nc3ccc(C)cn3)n2)C1 | -31.1%
19 | CCN(Cc1ccncc1)CC1(O)CCN(C(=O)c2cccc(C)c2)C1 (stereo unspecified) | -25.1%
20 | Nc1nccnc1C1CN(C(=O)c2cnccn2)CCO1 (stereo unspecified) | -9.17%
21 | Cc1c[nH]nc1C1CCN(S(=O)(=O)N(C)C)C1 (stereo unspecified) | -13%

Row | SMILES | cytotoxicity at 10 µM
22 | Cc1cccc(C(=O)N2CCCC2)c1NCC(=O)NC1(C#N)CCCC1 | -11.5%
23 | Cc1noc(C)c1CSCc1csc(CS(C)(=O)=O)n1 | -17%
24 | Cc1nnc(CN(C)CC(=O)NCCc2ccc(F)cc2)n1C | 2.25%
25 | Cc1ccc(N2N=C(C(=O)N(C)Cc3ccco3)NCC2=O)cc1 | 6.27%
26 | NC(=O)CC1CCCN(C(=O)NCC2(c3cccs3)CCCC2)C1 (stereo unspecified) | 1.9%
27 | Cc1noc(C2CCCN(Cn3cc(Cl)cn3)C2)n1 (stereo unspecified) | 2.42%
28 | CC(NC(=O)N1CCCN(C)CC1)c1ccc2c(c1)OCCO2 (stereo unspecified) | -6.36%
29 | CC(C(=O)Nc1cccc(Cl)c1SC(F)F)S(C)(=O)=O (stereo unspecified) | 0.685%
30 | CCOC(C)c1nc(CN2CCN(CC(F)F)CC2)cs1 (stereo unspecified) | -8.94%
31 | Cc1cnc(NC(=O)N2CCCCCC2)s1 | -2.81%
32 | O=S(=O)(NCC1COc2ccccc2C1)N1CCCCCC1 (stereo unspecified) | -0.138%
33 | N#Cc1ccc(CN2C(=O)c3ccccc3CS2(=O)=O)cc1 | -4.17%
34 | CCS(=O)(=O)N(C)C1CCN(c2cccc(F)c2C(C)=O)CC1 | 9.61%
35 | Cc1cc(OC(F)F)c(C(=O)N2CCC(CN(C)C)CC2)s1 | 6.04%
36 | Cc1ccc(-c2nnc(CN3CC(n4cc(C)cn4)C3)o2)cc1 | 2.48%
37 | NC(=O)CN(Cc1ccc(Br)cc1)C(=O)c1ccncc1 | 4.16%
38 | c1csc(C2(NCc3csc(C4CC4)n3)CCCC2)n1 | -3.75%
39 | CC(C)(NS(C)(=O)=O)c1nc(-c2ccc(F)cc2Cl)no1 | 4.98%
40 | CC(C)C(C)N1Cc2cccc(NCC(=O)N(C)C)c2C1 (stereo unspecified) | 8%
41 | COC(=O)c1cccc(S(=O)(=O)NC(=O)c2cccc(OC)c2OC)c1 | 12.2%
42 | COc1ncc(NCc2csc(-c3ccco3)n2)cc1C(N)=O | -17.9%

Row | SMILES | cytotoxicity at 10 µM
43 | O=C(COCc1ccccc1Cl)N1CCN(c2cnccn2)CC1 | 7.57%
44 | CCCNC(=O)Nc1cccc2c1CCN(S(C)(=O)=O)C2 | -7.92%
45 | CNC(=O)Cc1ccc(NC(=O)NC(C)C(C)C)cc1 (stereo unspecified) | -4.69%
46 | CS(=O)(=O)c1ccccc1C(=O)NCC1Cc2ccccc2O1 (stereo unspecified) | -9.6%
47 | Cc1cnc(C(=O)N2C[C@H]3CN(Cc4cccc(F)c4)C(=O)[C@H]3C2)cn1 | -85.7%
48 | O=C(C1CCS(=O)(=O)CC1)N1CCC(c2ccc(F)cc2)C1 (stereo unspecified) | -60.1%
49 | Cc1noc(C(C)N(C)CC(=O)NCCc2ccc(Cl)cc2)n1 (stereo unspecified) | 10.3%
50 | O=c1[nH]c(COc2ccc(Cl)cc2)nc2c1CCNC2 | 6.6%
51 | CC(O)c1cccc(N2CCC3(CCC(=O)N(C4CCCC4)C3)CC2)n1 (stereo unspecified) | -3.56%
52 | Cc1nc(C2CCCNC2)cc(N(C)CCc2cn[nH]c2)n1 (stereo unspecified) | -9.91%
53 | CN(C)CCN(C)C(=O)c1cn(CC2CCCCC2)nn1 | -3.61%
54 | COc1ccc(F)cc1C(=O)N1CCC2(CCC(=O)N(C(C)C)C2)CC1 | -4.75%
55 | Cn1ccc(C(=O)N2CCC(Cc3cccc4cccnc34)C2)n1 (stereo unspecified) | 2.16%
56 | COc1cc(CNCC(O)c2ccccc2F)cc2c1OCO2 (stereo unspecified) | -5.53%
57 | C=C(Br)CN(C)C1CCN(CCc2ccccn2)CC1 | 0.953%
58 | Cc1n[nH]c(C)c1C1COCCN1C(=O)c1cc(F)ccc1F (stereo unspecified) | -9.24%
59 | CCc1nc(CN2CCN(C(=O)C3(C#N)CCCCC3)CC2)cs1 | -3.6%
60 | Cc1cc(CN(C)C(=O)c2ccc(Cl)cc2N2CCCC2=O)no1 | -15.9%
61 | CCn1cnnc1C1CCN(C(=O)c2cc3c(s2)CCOC3)CC1 | -6.37%
62 | Cc1nccn1C1CCCN(C(=O)c2cnc[nH]2)C1 (stereo unspecified) | -5.43%
63 | Cc1cc(C2CCCN(CCS(=O)(=O)c3ccccc3)C2)n[nH]1 (stereo unspecified) | -16.7%

Row | SMILES | cytotoxicity at 10 µM
64 | CC(C)c1n[nH]c(C(=O)NC(C)c2ccncc2)c1Br (stereo unspecified) | -5.85%
65 | CCN(CC(=O)NC1(C)CCS(=O)(=O)C1)Cc1ccc(OC)c(F)c1 (stereo unspecified) | -9.44%
66 | Cc1ccc(-c2nc(CN3CCn4c(C)nnc4C3)co2)cc1 | -8.03%
67 | COc1ncccc1CNC(=O)NCCNS(C)(=O)=O | -14.4%
68 | CCCC(=O)N(C)CC(=O)Nc1ccc(Br)cn1 | -15.5%
69 | Cc1ccoc1C(=O)NC1CCN(Cc2ccccc2C#N)CC1 | -3.51%
70 | CC(C)(C)c1noc(CN2CCCN(Cc3cccs3)CC2)n1 | -8.8%
71 | COc1cc(CNC(=O)C2CC(=O)N(C(C)C)C2)ccn1 (stereo unspecified) | -5.36%
72 | CN(Cc1ccsc1)C(=O)Nc1ccc(S(=O)(=O)N(C)C)cc1 | 2.23%
73 | CN(C)c1ncc2c(O)nc(C3CCNCC3)cc2n1 | 13.3%
74 | CC(C)N1CCC2(CCCNC2)C1=O (stereo unspecified) | 0.906%
75 | COCC1CN(Cc2ccc(F)cc2)Cc2nnn(CC3CC3)c21 (stereo unspecified) | 3.4%
76 | O=C(c1ccsc1)N1CCOC2(CCN(Cc3cccnc3)CC2)C1 | -3.12%
77 | CN(C)CCN1C[C@@H]2CN(S(=O)(=O)c3cccs3)C[C@@H]2C1=O | 0.0221%
78 | O=C(NC1CCCC1)[C@H]1CC[C@@H]2[C@@H](CCN2c2ncc(F)cn2)O1 | 0.441%
79 | O=S(=O)(C1CC1)N1CCO[C@H]2[C@H](OCCN3CCCC3)CC[C@@H]21 | -5.63%
80 | CN(C)C1COC2(CCN(C(=O)c3cccc(Cl)c3)CC2)C1 (stereo unspecified) | -7.81%
81 | CSc1ncc(C(=O)N2C[C@@H]3CC[C@H]2CN(Cc2ccccc2)C3)cn1 | -7.49%
